# Reference: paper PMC5218545 (Angewandte Chemie (International ed. in English), 2016)
# Columns and labels:
# Type in all cases: biochemical
# [1] = biological target: T1, recombinant purified enzyme 15-LOX-1 (Homo sapiens, UniProt P16050); assay: ABPP two-step labeling of recombinant purified 15-LOX-1; conditions: 10 min incubation with inhibitor, then 2 min with probe N144
# T1 sequence (P16050 1-662): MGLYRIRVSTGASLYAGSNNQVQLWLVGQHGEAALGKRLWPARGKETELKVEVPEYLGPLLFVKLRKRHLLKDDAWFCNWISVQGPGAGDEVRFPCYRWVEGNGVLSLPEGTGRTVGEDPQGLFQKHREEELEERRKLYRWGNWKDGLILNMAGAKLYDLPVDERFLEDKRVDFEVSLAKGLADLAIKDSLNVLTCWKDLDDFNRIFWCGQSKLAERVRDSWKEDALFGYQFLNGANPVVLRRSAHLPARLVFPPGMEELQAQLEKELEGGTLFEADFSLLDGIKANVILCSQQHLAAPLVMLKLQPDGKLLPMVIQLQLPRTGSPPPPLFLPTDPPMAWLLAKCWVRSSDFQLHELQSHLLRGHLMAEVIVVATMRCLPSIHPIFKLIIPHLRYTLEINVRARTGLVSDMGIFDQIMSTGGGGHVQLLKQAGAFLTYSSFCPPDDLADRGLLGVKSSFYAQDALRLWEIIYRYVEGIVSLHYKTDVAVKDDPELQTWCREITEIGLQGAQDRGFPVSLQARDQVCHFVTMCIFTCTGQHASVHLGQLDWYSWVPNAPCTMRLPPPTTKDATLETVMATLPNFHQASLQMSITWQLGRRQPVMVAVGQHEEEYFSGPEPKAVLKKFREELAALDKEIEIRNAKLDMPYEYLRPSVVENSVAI
# Method in brief: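 Recombinant purified human 15-LOX-1 preincubated 10 min with a reversible 15-LOX-1 inhibitor or a 5-LOX inhibitor as control. Then 2 min with an alkene-tagged bis-alkyne probe. Biotinyl phenyl boronic acid was attached to the terminal alkene by oxidative Heck reaction. Equal enzyme amounts were run on Western blot and detected by HRP-streptavidin luminescence, alongside Coomassie staining and no-probe controls.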
# [2] = biological target: T2, endogenous 15-LOX-1 in HeLa cell lysate (Homo sapiens, UniProt P16050); assay: Activity-based labeling in HeLa cell lysate; conditions: inhibitor 90 μM; bands also characterized by the 15-LOX-1 antibody
# T2 sequence (P16050 1-662): T1 sequence (P16050 1-662)
# Method in brief: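 HeLa cell lysate: endogenous enzyme preincubated with inhibitors at 90 μM, then labeled with an alkene-tagged bis-alkyne probe. Biotinylation by oxidative Heck reaction with biotinyl phenyl boronic acid. Blots were first probed with 15-LOX antibody, then stripped and developed with HRP-conjugated streptavidin by on-blot luminescence. Included no-probe controls.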
# [3] = biological target: T3, 15-LOX-1 in tissue lysates from different mice organs (Mus musculus, UniProt P39654); assay: Activity-based labeling in mouse tissue lysates; conditions: inhibitor 90 μM, three characteristic bands
# T3 sequence (P39654 1-663): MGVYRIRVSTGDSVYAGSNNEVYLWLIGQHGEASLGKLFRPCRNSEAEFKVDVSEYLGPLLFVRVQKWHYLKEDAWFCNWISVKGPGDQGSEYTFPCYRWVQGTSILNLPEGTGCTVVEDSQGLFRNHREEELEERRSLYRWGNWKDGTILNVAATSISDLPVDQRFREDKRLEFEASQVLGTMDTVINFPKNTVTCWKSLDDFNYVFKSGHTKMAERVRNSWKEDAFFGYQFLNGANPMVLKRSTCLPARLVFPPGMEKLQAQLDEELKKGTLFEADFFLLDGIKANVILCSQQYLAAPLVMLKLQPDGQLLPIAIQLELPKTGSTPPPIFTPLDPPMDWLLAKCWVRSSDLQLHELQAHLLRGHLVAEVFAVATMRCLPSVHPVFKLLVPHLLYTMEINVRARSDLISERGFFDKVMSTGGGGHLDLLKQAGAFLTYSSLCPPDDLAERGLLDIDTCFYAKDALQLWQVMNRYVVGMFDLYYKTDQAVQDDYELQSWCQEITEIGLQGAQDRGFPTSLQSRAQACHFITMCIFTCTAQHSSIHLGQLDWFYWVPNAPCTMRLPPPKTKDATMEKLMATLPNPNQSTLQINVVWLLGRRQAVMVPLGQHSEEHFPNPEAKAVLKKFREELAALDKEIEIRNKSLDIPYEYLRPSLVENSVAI
# Method in brief: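 Mouse heart tissue lysate: endogenous enzyme preincubated with inhibitors at 90 μM, then labeled with an alkene-tagged bis-alkyne probe. The probe was biotinylated by oxidative Heck coupling with biotinyl phenyl boronic acid. Labeled proteins were detected on blot with HRP-conjugated streptavidin luminescence.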
effect of inhibitor pre-incubation on N144 labeling of recombinant 15-LOX-1 [1],effect of inhibitor on N144 labeling in HeLa cell lysates [2],effect of inhibitor on N144 labeling in mouse heart lysate [3],Compound
labeling was clearly inhibited,decrease of the labeling,reduced labeling,c1ccc2c(c1)SCc1c-2[nH]c2ccccc12 [PD-146176]
did not affect the labeling,,,CC(c1cc2ccccc2s1)N(O)C(N)=O (stereo not shown) [Zileuton]
